Source: ChEMBL document CHEMBL1146071, “2,4-diaminopyrimidine derivatives as potent growth hormone secretagogue receptor antagonists” (J Med Chem, 2006)
Calls of active or inactive are those of the source. No cut-off for these calls is given here.

Tests used:
[1] = target: T1, Growth hormone secretagogue receptor type 1 (Homo sapiens, UniProt Q92847); assay: Antagonist activity at human GHS receptor by inhibition of ghrelin-induced intracellular calcium flux in CHOK cells; type: functional, cell-based
T1 sequence (Q92847 whole entry): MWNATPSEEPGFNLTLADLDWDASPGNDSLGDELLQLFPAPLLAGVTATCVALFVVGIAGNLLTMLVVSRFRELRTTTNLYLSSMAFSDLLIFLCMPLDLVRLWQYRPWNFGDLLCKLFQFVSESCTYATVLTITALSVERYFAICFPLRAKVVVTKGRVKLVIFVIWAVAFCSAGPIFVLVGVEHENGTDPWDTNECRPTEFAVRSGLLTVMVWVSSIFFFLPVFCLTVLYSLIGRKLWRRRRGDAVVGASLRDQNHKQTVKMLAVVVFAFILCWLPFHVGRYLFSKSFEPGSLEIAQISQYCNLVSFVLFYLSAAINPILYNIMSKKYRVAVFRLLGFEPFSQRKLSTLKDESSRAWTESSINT
Procedure, shortened: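 CHO-K cells stably expressing human GHS-R, grown in Ultra-CHO medium with 1% dialyzed FCS and 400 µg/mL G418, plated to confluency overnight. Loaded with Fluo-4 AM plus probenecid for 1-3 h in the dark at RT, then washed. On FLIPR (ex 488/em 520 nm), compound added first and read 3 min, then ghrelin added and read another 3 min. Duplicate or triplicate wells; sigmoidal fit for IC50.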

[2] = target: T1, Growth hormone secretagogue receptor type 1; assay: Displacement of [125I]ghrelin from human GHS receptor expressed in CHOK cells; type: cell-based
Procedure, shortened: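 Membranes from CHO-K cells expressing human ghrelin receptor, prepared by sonication and a 60000g spin. Filtered onto PEI-soaked GF/C, washed cold, scintillation counted; percent inhibition, sigmoidal fit for IC50.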

[3] = Plasma concentration in Sprague-Dawley rat at 5 mg/kg after 1 hr; type: ADME, organism-based; parameters: dose 5 mg/kg
Procedure, shortened: (§1)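 Rats dosed at 5 mg/kg: iv for AUC (µg·h/mL), clearance (L/h·kg) and Cmax (µg/mL); oral for bioavailability unless stated otherwise. Brain (µg/g) and plasma levels taken at 1 and 8 h. Mean of n = 3.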

[4] = Plasma clearance in Sprague-Dawley rat at 5 mg/kg, iv; type: ADME, organism-based; parameters: dose 5 mg/kg, route intravenous; procedure, shortened: as §1
[5] = Half life in Sprague-Dawley rat at 5 mg/kg; type: ADME, organism-based; parameters: dose 5 mg/kg; details: in vivo; procedure, shortened: as §1
[6] = (§2) AUC in Sprague-Dawley rat at 5 mg/kg, iv; type: ADME, organism-based, Plasma; parameters: dose 5 mg/kg, route intravenous; details: Sprague-Dawley, plasma; procedure, shortened: as §1
[7] = Oral bioavailability in Sprague-Dawley rat at 5 mg/kg; type: ADME, organism-based; details: in vivo; procedure, shortened: as §1
[8] = Concentration in Sprague-Dawley rat brain at 5 mg/kg after 1 hr; type: ADME, organism-based; parameters: dose 5 mg/kg; details: read-out: Ct; procedure, shortened: as §1
[9] = Cmax in Sprague-Dawley rat at 5 mg/kg, iv; type: ADME, organism-based; parameters: dose 5 mg/kg, route intravenous; details: in vivo; procedure, shortened: as §1
[10] = Plasma concentration in Sprague-Dawley rat at 5 mg/kg after 8 hrs; type: ADME, organism-based; parameters: dose 5 mg/kg; procedure, shortened: as §1
[11] = Concentration in Sprague-Dawley rat brain at 5 mg/kg after 8 hrs; type: ADME, organism-based; parameters: dose 5 mg/kg; details: read-out: Ct; procedure, shortened: as §1
[12] = Concentration in Sprague-Dawley rat brain at 30 mg/kg, ip after 8 hrs; type: ADME, organism-based; parameters: dose 30 mg/kg, route intraperitoneal; details: read-out: Ct
Procedure, shortened: (§3)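 Rats given 30 mg/kg ip. Brain (µg/g) and plasma levels measured at 1 and 8 h after dosing.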

[13] = Plasma clearance in Sprague-Dawley rat at 5 mg/kg, iv
[14] = Plasma concentration in Sprague-Dawley rat at 30 mg/kg, ip after 1 hr; type: ADME, organism-based; parameters: dose 30 mg/kg, route intraperitoneal; procedure, shortened: as §3
[15] = target: Melanin-concentrating hormone receptor (Homo sapiens, UniProt Q969V1+Q99705); assay: Activity against MCH receptor in an intracellular calcium flux assay; type: functional, cell-based
[16] = test system: Rattus norvegicus; assay: as §2; type: ADME, organism-based, Plasma; parameters: dose 5 mg/kg, route intravenous; details: in vivo; procedure, shortened: as §1
[17] = target: Dopamine receptor; assay: Inhibition of dopaminergic receptor; type: protein assay
[18] = test system: Rattus norvegicus; assay: AUC in Sprague-Dawley rat at 5 mg/kg, ip; type: ADME, organism-based, Plasma; parameters: dose 5 mg/kg, route intraperitoneal; details: in vivo
[19] = test system: Rattus norvegicus; assay: Decrease in body weight in Sprague-Dawley rat at 30 mg/kg, ip after 24 hrs; type: functional, organism-based; parameters: dose 30 mg/kg
Procedure, shortened: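 Free-fed Sprague-Dawley rats given a single ip dose (10 or 30 mg/kg); body weight taken 24 h after dosing. n = 10/group, mean ± SEM; ANOVA with post hoc Dunnett.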

[20] = Inhibition of adrenergic receptor
[21] = target: Muscarinic acetylcholine receptor; assay: Inhibition of muscarinic receptor; type: protein assay
[22] = test system: Rattus norvegicus; assay: Reduction in cumulative food intake in fasted Sprague-Dawley rat at 30 mg/kg, ip after 24 hrs; type: functional; parameters: scale not given: the % may be the effect or the level left; details: route intraperitoneal
Procedure, shortened: (§4)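 Single ip dose of 10 or 30 mg/kg to free-fed or 16 h (overnight) fasted Sprague-Dawley rats. Cumulative food intake recorded at 1 and 24 h after dosing. n = 10/group, mean ± SEM; ANOVA with post hoc Dunnett.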

[23] = Half life in Sprague-Dawley rat at 5 mg/kg, ip; type: ADME, organism-based; parameters: dose 5 mg/kg, route intraperitoneal; details: in vivo
[24] = test system: Rattus norvegicus; assay: Reduction in cumulative food intake in free-fed Sprague-Dawley rat at 10 mg/kg, ip after 1 hr; type: functional, organism-based; parameters: dose 10 mg/kg; procedure, shortened: as §4
[25] = target: Nociceptin/orphanin FQ receptor, ORL1 (Homo sapiens) (UniProt P41146); assay: Inhibition of opioid like-1 receptor
Nociceptin/orphanin FQ receptor, ORL1 (Homo sapiens), sequence (P41146 whole entry, looked up): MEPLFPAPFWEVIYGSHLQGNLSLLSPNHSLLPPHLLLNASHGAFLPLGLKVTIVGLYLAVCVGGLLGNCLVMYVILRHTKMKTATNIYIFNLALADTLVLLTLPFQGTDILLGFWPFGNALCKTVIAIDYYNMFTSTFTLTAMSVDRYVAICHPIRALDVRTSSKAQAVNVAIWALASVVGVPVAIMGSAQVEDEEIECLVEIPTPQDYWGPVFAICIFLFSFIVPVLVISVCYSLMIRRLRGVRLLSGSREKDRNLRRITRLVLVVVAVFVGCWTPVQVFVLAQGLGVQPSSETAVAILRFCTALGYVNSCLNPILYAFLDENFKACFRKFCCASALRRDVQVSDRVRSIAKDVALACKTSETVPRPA

[26] = Cmax in Sprague-Dawley rat at 5 mg/kg, ip; type: ADME, organism-based; parameters: dose 5 mg/kg, route intraperitoneal; details: in vivo
[27] = test system: Rattus norvegicus; assay: Reduction in cumulative food intake in free-fed Sprague-Dawley rat at 10 mg/kg, ip after 24 hrs; type: functional, organism-based; parameters: dose 10 mg/kg; procedure, shortened: as §4
[28] = test system: Rattus norvegicus; assay: Reduction in cumulative food intake in fasted Sprague-Dawley rat at 10 mg/kg, ip after 24 hrs; type: functional, organism-based; parameters: dose 10 mg/kg; procedure, shortened: as §4
[29] = test system: Rattus norvegicus; assay: Reduction in cumulative food intake in free-fed Sprague-Dawley rat at 30 mg/kg, ip after 1 hr; type: functional, organism-based; parameters: dose 30 mg/kg; procedure, shortened: as §4
[30] = Concentration in Sprague-Dawley rat brain at 30 mg/kg, ip after 1 hr; type: ADME, organism-based; parameters: dose 30 mg/kg, route intraperitoneal; details: read-out: Ct; procedure, shortened: as §3
[31] = Plasma concentration in Sprague-Dawley rat at 30 mg/kg, ip after 8 hrs; type: ADME, organism-based; parameters: dose 30 mg/kg, route intraperitoneal; procedure, shortened: as §3
[32] = Inhibition of histamine receptor
[33] = target: T2, 5-hydroxytryptamine receptor 2C (Homo sapiens, UniProt P28335); assay: Inhibition of 5HT2C receptor
T2 sequence (P28335 whole entry): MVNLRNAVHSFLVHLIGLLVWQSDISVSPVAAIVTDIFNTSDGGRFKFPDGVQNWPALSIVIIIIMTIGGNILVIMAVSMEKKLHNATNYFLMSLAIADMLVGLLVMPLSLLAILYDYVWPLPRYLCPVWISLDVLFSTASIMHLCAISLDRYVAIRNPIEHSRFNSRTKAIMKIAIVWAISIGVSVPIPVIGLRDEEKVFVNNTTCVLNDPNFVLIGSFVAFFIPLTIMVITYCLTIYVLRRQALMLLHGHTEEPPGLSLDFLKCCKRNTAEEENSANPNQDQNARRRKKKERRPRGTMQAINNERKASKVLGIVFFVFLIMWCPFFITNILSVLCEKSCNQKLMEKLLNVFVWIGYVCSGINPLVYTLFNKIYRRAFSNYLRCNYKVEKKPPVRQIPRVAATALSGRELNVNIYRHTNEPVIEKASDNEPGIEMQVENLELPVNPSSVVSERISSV

[34] = test system: Rattus norvegicus; assay: Reduction in cumulative food intake in free-fed Sprague-Dawley rat at 30 mg/kg, ip after 24 hrs; type: functional; parameters: scale not given: the % may be the effect or the level left; details: route intraperitoneal; procedure, shortened: as §4
[35] = test system: Rattus norvegicus; assay: Bioavailability in Sprague-Dawley rat at 5 mg/kg, ip; type: ADME, organism-based; details: in vivo
[36] = target: Cannabinoid receptor 1 (Homo sapiens) (UniProt P21554); assay: Inhibition of CB1 receptor at 10 uM
Cannabinoid receptor 1 (Homo sapiens), sequence (P21554 whole entry): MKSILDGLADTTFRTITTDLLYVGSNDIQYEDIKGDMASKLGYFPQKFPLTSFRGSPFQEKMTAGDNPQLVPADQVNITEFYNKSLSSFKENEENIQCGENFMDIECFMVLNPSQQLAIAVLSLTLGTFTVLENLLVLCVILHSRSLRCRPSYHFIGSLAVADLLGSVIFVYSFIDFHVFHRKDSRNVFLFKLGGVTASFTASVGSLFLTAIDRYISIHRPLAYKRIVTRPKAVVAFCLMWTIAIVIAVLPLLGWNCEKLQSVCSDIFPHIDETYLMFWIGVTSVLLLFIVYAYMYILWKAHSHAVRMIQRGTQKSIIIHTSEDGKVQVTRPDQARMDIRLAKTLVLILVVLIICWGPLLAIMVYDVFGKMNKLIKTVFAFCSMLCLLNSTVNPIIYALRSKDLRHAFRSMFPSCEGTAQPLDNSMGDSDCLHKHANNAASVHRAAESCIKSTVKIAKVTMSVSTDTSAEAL

Structure (SMILES): CCc1nc(N)nc(N)c1-c1ccc(NCc2cc(F)c(S(C)(=O)=O)c(F)c2)cc1
- IC50 [1]: 45 nM
- IC50 [2]: 2.4 nM

Structure (SMILES): CCc1nc(N)nc(N)c1-c1ccc(NCc2ccc([N+](=O)[O-])cc2)cc1
- concentration at 1 h [3]: 270 ng/mL
- clearance [4]: 43.3 mL/min/kg
- IC50 [1]: 23 nM
- half-life [5]: 5.5 h
- AUC [6]: 1600 ng·h/mL
- bioavailability [7]: 68%
- concentration at 1 h [8]: 530 ng/g
- Cmax [9]: 140 ng/mL
- IC50 [2]: 11 nM

Structure (SMILES): CCc1nc(N)nc(N)c1-c1ccc(CNc2ccc(S(C)(=O)=O)cc2)cc1
- IC50 [1]: 120 nM
- IC50 [2]: 9.8 nM

Structure (SMILES): CCc1nc(N)nc(N)c1-c1ccc(NCc2ccc(Cl)cc2)cc1
- concentration at 8 h [10]: 110 ng/mL
- concentration at 1 h [3]: 250 ng/mL
- clearance [4]: 30 mL/min/kg
- IC50 [1]: 1380 nM
- half-life [5]: 5.2 h
- AUC [6]: 2200 ng·h/mL
- bioavailability [7]: 76%
- concentration at 1 h [8]: 2740 ng/g
- Cmax [9]: 170 ng/mL
- IC50 [2]: 310 nM
- concentration at 8 h [11]: 600 ng/g

Structure (SMILES): Nc1nc(N)c(-c2ccc(NCc3cc(F)c(S(=O)(=O)C(F)(F)F)c(F)c3)cc2)c(COCc2ccccc2)n1
- IC50 [1]: 85 nM
- IC50 [2]: 1 nM

Structure (SMILES): Nc1nc(N)c(-c2ccc(NCc3ccncc3)cc2)c(COCc2ccccc2)n1
- IC50 [1]: 86 nM
- IC50 [2]: 21 nM

Structure (SMILES): Nc1nc(N)c(-c2ccc(NCc3ccc(Cl)s3)cc2)c(COCc2ccccc2)n1
- IC50 [1]: 320 nM
- IC50 [2]: 43 nM

Structure (SMILES): CCc1nc(N)nc(N)c1-c1ccc(NCc2ccc(S(C)(=O)=O)cc2)c(Br)c1
- IC50 [1]: 42 nM
- IC50 [2]: 5.7 nM

Structure (SMILES): Nc1nc(N)c(-c2ccc(NCc3csc(Cl)c3)cc2)c(COCc2ccccc2)n1
- IC50 [1]: 170 nM
- IC50 [2]: 6.3 nM

Structure (SMILES): CCc1nc(N)nc(N)c1-c1ccc(NCc2ccnc(Cl)c2)cc1
- IC50 [1]: 220 nM
- IC50 [2]: 110 nM

Structure (SMILES): Nc1nc(N)c(-c2ccc(NCc3cnc4ccccc4c3)cc2)c(COCc2ccccc2)n1
- IC50 [1]: 780 nM
- IC50 [2]: 130 nM

Structure (SMILES): CCc1nc(N)nc(N)c1-c1ccc(NCc2ccc(C(C)O)cc2)cc1 (stereo not given)
- IC50 [1]: 110 nM
- IC50 [2]: 13 nM

Structure (SMILES): N#Cc1ccc(COc2ccc(-c3c(N)nc(N)nc3COCc3ccccc3)cc2)cc1
- IC50 [1]: 3610 nM
- IC50 [2]: 83 nM

Structure (SMILES): Nc1nc(N)c(-c2ccc(NCc3ccnc(Cl)c3)cc2)c(COCc2ccccc2)n1
- IC50 [1]: 3.6 nM
- IC50 [2]: 1.5 nM

Structure (SMILES): CS(=O)(=O)c1ccc(COc2ccc(-c3c(N)nc(N)nc3COCc3ccccc3)cc2)cc1
- IC50 [1]: 48 nM
- IC50 [2]: 6.9 nM

Structure (SMILES): CCc1nc(N)nc(N)c1-c1ccc(NCc2ccc(S(C)(=O)=O)cc2)c(Cl)c1
- concentration at 1 h [3]: 1040 ng/mL
- clearance [4]: 26.7 mL/min/kg
- IC50 [1]: 11 nM
- half-life [5]: 8.7 h
- AUC [6]: 2700 ng·h/mL
- bioavailability [7]: 78%
- concentration at 1 h [8]: 30 ng/g
- Cmax [9]: 160 ng/mL
- IC50 [2]: 4.2 nM

Structure (SMILES): CCc1nc(N)nc(N)c1-c1ccc(NCc2ccc(C#N)cc2)cc1
- IC50 [1]: 780 nM
- IC50 [2]: 160 nM

Structure (SMILES): Nc1nc(N)c(-c2ccc(NCc3ccc(Cl)cc3)cc2)c(COCc2ccccc2)n1
- concentration at 8 h [12]: 140 ng/g
- clearance [13]: 36.7 mL/min/kg
- concentration at 8 h [10]: 30 ng/mL
- concentration at 1 h [3]: 350 ng/mL
- IC50 [1]: 180 nM
- concentration at 1 h [14]: 500 ng/mL
- IC50 [15]: > 10000 nM
- AUC [16]: 120 ng·h/mL
- IC50 [17]: > 33000 nM
- bioavailability [7]: 5.5%
- AUC [18]: 1140 ng·h/mL
- Activity [19]: Active
- IC50 [20]: > 33000 nM
- IC50 [21]: > 5500 nM
- Activity [22]: 24%
- half-life [23]: 3.9 h
- Activity [24]: Dose-dependent effect
- IC50 [25]: > 33000 nM
- Cmax [26]: 260 ng/mL
- Activity [27]: Dose-dependent effect
- Activity [28]: Dose-dependent effect
- concentration at 1 h [8]: 1070 ng/g
- Cmax [9]: 54 ng/mL
- Activity [29]: Dose-dependent effect
- concentration at 1 h [30]: 330 ng/g
- concentration at 8 h [31]: 190 ng/mL
- IC50 [32]: > 33000 nM
- IC50 [33]: > 33000 nM
- Activity [34]: 29%
- IC50 [2]: 19 nM
- F [35]: 68%
- concentration at 8 h [11]: 50 ng/g
- inhibition [36]: -1%
